Source: ChEMBL document CHEMBL1777669, “Synthesis of substituted triazolyl curcumin mimics that inhibit RANKL-induced osteoclastogenesis” (Bioorg Med Chem Lett, 2011)

System: RAW264.7
Assay: Antiresorptive activity in mouse RAW264.7 cells assessed as inhibition of RANKL-induced osteoclastogenesis after 4 days by TRAP assay
Assay type: functional, cell-based
Settings: not given
Outline: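 RAW264.7 cells, maintained in DMEM with 10% FBS and penicillin/streptomycin at 37 °C under 5% CO₂, were seeded at 1 × 10³ cells/well in α-MEM. On day 4, cells were fixed in 10% formalin (10 min) and 95% ethanol (1 min), then dried. TRAP activity was measured with 5 mM p-nitrophenylphosphate in 50 mM citrate buffer (pH 4.6, 10 mM tartrate) for 30 min, stopped with 0.1 N NaOH, and read at 410 nm.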

Compound | inhibition
COc1ccc(/C=C/C(=O)c2cccc(-n3cc(-c4ccc(C)cc4)nn3)c2)cc1O | Dose-dependent effect
COc1ccc(/C=C/C(=O)c2cccc(-n3cc(-c4ccccc4)nn3)c2)cc1O | Dose-dependent effect
COc1cc(/C=C/C(=O)c2cccc(-n3cc(-c4ccccc4C(F)(F)F)nn3)c2)ccc1O | Dose-dependent effect
COc1ccc(/C=C/C(=O)c2cccc(N=[N+]=[N-])c2)cc1O | Dose-dependent effect

Same assay, conditions: RAW264.7, 96 h

Compound | IC50 [µM]
COc1ccc(/C=C/C(=O)c2cccc(-n3cc(C(C)(C)O)nn3)c2)cc1O | 17.1
CCCCCc1ccc(-c2cn(-c3cccc(C(=O)/C=C/c4ccc(OC)c(O)c4)c3)nn2)cc1 | > 30
COc1ccc(/C=C/C(=O)c2cccc(-n3cc(-c4ccc(C)cc4)nn3)c2)cc1O | 1.7
COc1ccc(-c2cn(-c3cccc(C(=O)/C=C/c4ccc(OC)c(O)c4)c3)nn2)cc1 | 6.29
COc1ccc(/C=C/C(=O)c2cccc(-n3cc(-c4ccc(Br)cc4)nn3)c2)cc1O | 6.57
COc1cc(/C=C/C(=O)c2cccc(-n3cc(C(C)(C)O)nn3)c2)ccc1O | 19.8
COc1cc(/C=C/C(=O)c2cccc(-n3cc(-c4cc(F)cc(F)c4)nn3)c2)ccc1O | 22.8
COc1ccc(-c2cn(-c3cccc(C(=O)/C=C/c4ccc(O)c(OC)c4)c3)nn2)cc1 | 7.9
COc1cc(/C=C/C(=O)c2cccc(-n3cc(-c4ccc(F)cc4)nn3)c2)ccc1O | 6.45
COc1cc(/C=C/C(=O)c2cccc(-n3cc(-c4ccccc4)nn3)c2)ccc1O | 16.8
COc1ccc(/C=C/C(=O)c2cccc(-n3cc(-c4ccccc4C(F)(F)F)nn3)c2)cc1O | 9.12
CCCCCc1ccc(-c2cn(-c3cccc(C(=O)/C=C/c4ccc(O)c(OC)c4)c3)nn2)cc1 | 5.78
COc1cc(/C=C/C(=O)c2cccc(-n3cc(-c4ccc(Br)cc4)nn3)c2)ccc1O | 19.1
COc1cc(/C=C/C(=O)c2cccc(-n3cc(-c4ccc(C)cc4)nn3)c2)ccc1O | 15.4
COc1ccc(/C=C/C(=O)c2cccc(-n3cc(-c4ccccc4)nn3)c2)cc1O | 1.51
COc1cc(/C=C/C(=O)c2cccc(N=[N+]=[N-])c2)ccc1O | 7.11
COc1cc(/C=C/C(=O)c2cccc(-n3cc(-c4ccccc4C(F)(F)F)nn3)c2)ccc1O | 5.07
C=C(C)c1cn(-c2cccc(C(=O)/C=C/c3ccc(OC)c(O)c3)c2)nn1 | 7.76
COc1ccc(/C=C/C(=O)c2cccc(-n3cc(-c4cc(F)cc(F)c4)nn3)c2)cc1O | 7.14
COc1ccc(/C=C/C(=O)c2cccc(N=[N+]=[N-])c2)cc1O | 1.96
COc1ccc(/C=C/C(=O)c2cccc(-n3cc(-c4ccc(F)cc4)nn3)c2)cc1O | 2.5
COc1ccc(/C=C/C(=O)c2cccc(-n3cc(-c4cccc(Cl)c4)nn3)c2)cc1O | 6.61
C=C(C)c1cn(-c2cccc(C(=O)/C=C/c3ccc(O)c(OC)c3)c2)nn1 | 9.79
COc1cc(/C=C/C(=O)c2cccc(-n3cc(-c4cccc(Cl)c4)nn3)c2)ccc1O | 14.3
